Assay results taken from ChEMBL document CHEMBL1130330, “Synthesis of gonadotropin-releasing hormone III analogs. Structure-antitumor activity relationships” (1997).
Square brackets hold non-standard residues; d marks the D form. Peptide text beside a SMILES is read from it. pGlu = O=C1CC[C@@H](C(=O)O)N1

Tests used:
PC-3 [1] = test: The concentration to inhibit colony formation of PC3 human tumor cell lines; format: functional
Outline: (§1)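 Clonogenic assay on human tumor cell lines, with each peptide at 50 (unit as printed). Colony formation reflects cell survival. Results are given as % inhibition of colony formation relative to untreated controls, mean ± deviation.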

MCF7 [2] = test: (§2) The concentration to inhibit colony formation of MCF-7 human tumor cell lines; format: functional; outline: as §1
MCF7 [3] = test: The concentration to inhibit cell proliferation of MCF-7 human tumor cell lines using the sulforhodamine B assay; format: functional
Outline: (§3)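 Sulforhodamine B assay with each peptide at 50 (unit as printed). Dye bound to cells is quantified spectrophotometrically. Results are expressed as % inhibition relative to control, mean ± deviation.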

Ishikawa = test: The concentration to inhibit colony formation of Ishikawa human tumor cell lines; format: functional; outline: as §1
PC-3 [4] = test: The concentration to inhibit cell proliferation of PC3 human tumor cell lines using the sulforhodamine B assay; format: functional; outline: as §3
MDA-MB-231 [5] = test: The concentration to inhibit colony formation of MDA-MB-231 human tumor cell lines; format: functional; outline: as §1
MDA-MB-231 [6] = test: The concentration to inhibit cell proliferation of MDA-MB-231 human tumor cell lines using the sulforhodamine B assay; format: functional; outline: as §3
LNCaP [7] = test: The concentration to inhibit cell proliferation of LNCaP human tumor cell lines using the sulforhodamine B assay; format: functional; outline: as §3
LNCaP [8] = test: The concentration to inhibit cell proliferation of LNCaP human tumor cell lines; format: functional
Homo sapiens = species: Homo sapiens; test: as §2; format: functional, MCF7; outline: as §1
MCF7 [9] = test: The concentration to inhibit cell proliferation of MCF-7 human tumor cell lines; format: functional
Outline: (§4)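 Cell proliferation assay with peptide treatment. Cells are released from Petri dishes by trypsinization and counted directly. Results are expressed as percentage of control values.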

PC-3 [10] = test: The concentration to inhibit cell proliferation of PC3 human tumor cell lines; format: functional; outline: as §4
MDA-MB-231 [11] = test: The concentration to inhibit cell proliferation of MDA-MB-231 human tumor cell lines; format: functional; outline: as §4

Compound	Inhibition (PC-3 [1]) [%]	Inhibition (MCF7 [2]) [%]	Inhibition (MCF7 [3]) [%]	Inhibition (Ishikawa) [%]	Inhibition (PC-3 [4]) [%]	Inhibition (MDA-MB-231 [5]) [%]	Inhibition (MDA-MB-231 [6]) [%]	Inhibition (LNCaP [7]) [%]	Inhibition (LNCaP [8]) [%]	Inhibition (Homo sapiens) [%]	Inhibition (MCF7 [9]) [%]	Inhibition (PC-3 [10]) [%]	Inhibition (MDA-MB-231 [11]) [%]
NCCCC[C@H](NC(=O)[C@H](Cc1c[nH]c2ccccc12)NC(=O)[C@H](CC(=O)O)NC(=O)[C@H](Cc1c[nH]cn1)NC(=O)[C@H](CO)NC(=O)[C@H](Cc1c[nH]c2ccccc12)NC(=O)[C@H](Cc1c[nH]cn1)NC(=O)[C@@H]1CCC(=O)N1)C(=O)N1CC=C[C@H]1C(=O)NCC(N)=O	19	42	19	21	14	42	18	–	–	–	–	–	–
NCCCC[C@H](NC(=O)[C@H](Cc1c[nH]c2ccccc12)NC(=O)[C@H](CC(=O)O)NC(=O)[C@H](Cc1c[nH]cn1)NC(=O)[C@H](CO)NC(=O)[C@H](Cc1c[nH]c2ccccc12)NC(=O)[C@H](Cc1c[nH]cn1)NC(=O)[C@@H]1CCC(=O)N1)C(=O)N1CCC[C@H]1C(=O)NCC(N)=O	21	45	20	18	12	44	19	40	32	18	18	14	18
CCNC(=O)[C@@H]1CCCN1C(=O)[C@H](CCCCN)NC(=O)[C@H](Cc1c[nH]c2ccccc12)NC(=O)[C@H](CC(=O)O)NC(=O)[C@H](Cc1c[nH]cn1)NC(=O)[C@H](CO)NC(=O)[C@H](Cc1c[nH]c2ccccc12)NC(=O)[C@H](Cc1c[nH]cn1)NC(=O)[C@@H]1CCC(=O)N1 ([pGlu]HWSHDWKP-NHEt)	22	28	20	13	15	27	32	–	–	–	–	–	–
NCCCC[C@H](NC(=O)[C@H](CO)NC(=O)[C@H](Cc1c[nH]c2ccccc12)NC(=O)[C@H](Cc1c[nH]cn1)NC(=O)[C@@H]1CCC(=O)N1)C(=O)N[C@@H](CC(=O)O)C(=O)N[C@@H](Cc1c[nH]c2ccccc12)C(=O)N[C@@H](CCCCN)C(=O)N1CCC[C@H]1C(=O)NCC(N)=O	0	5	4	6	–	4	2	–	–	–	–	–	–
CC(C)C[C@H](NC(=O)CNC(=O)[C@H](Cc1ccc(O)cc1)NC(=O)[C@H](CO)NC(=O)[C@H](Cc1c[nH]c2ccccc12)NC(=O)[C@H](Cc1c[nH]cn1)NC(=O)[C@@H]1CCC(=O)N1)C(=O)N[C@@H](CCCN=C(N)N)C(=O)N1CCC[C@H]1C(=O)NCC(N)=O	15	27	–	17	–	29	–	–	–	–	–	–	–
C[C@@H](NC(=O)[C@@H]1CCCN1C(=O)[C@H](CCCCN)NC(=O)[C@H](Cc1c[nH]c2ccccc12)NC(=O)[C@H](CC(=O)O)NC(=O)[C@H](Cc1c[nH]cn1)NC(=O)[C@H](CO)NC(=O)[C@H](Cc1c[nH]c2ccccc12)NC(=O)[C@H](Cc1c[nH]cn1)NC(=O)[C@@H]1CCC(=O)N1)C(N)=O	3	4	8	6	2	15	8	–	–	–	–	–	–
CC(=O)NCCCC[C@H](NC(=O)[C@H](Cc1c[nH]c2ccccc12)NC(=O)[C@H](Cc1c[nH]cn1)NC(=O)[C@@H]1CCC(=O)N1)C(=O)N[C@@H](Cc1c[nH]cn1)C(=O)N[C@@H](CC(=O)O)C(=O)N[C@@H](Cc1c[nH]c2ccccc12)C(=O)N[C@@H](CCCCN)C(=O)N1CCC[C@H]1C(=O)NCC(N)=O	12	52	–	14	–	42	–	–	–	–	–	–	–
NCCCC[C@H](NC(=O)[C@H](CO)NC(=O)[C@H](Cc1c[nH]c2ccccc12)NC(=O)[C@H](Cc1c[nH]cn1)NC(=O)[C@@H]1CCC(=O)N1)C(=O)N[C@H]1CC(=O)NCCCC[C@@H](C(=O)N2CCC[C@H]2C(=O)NCC(N)=O)NC(=O)[C@H](Cc2c[nH]c3ccccc23)NC1=O	11	44	19	13	16	27	21	–	–	–	–	–	–
NCCCC[C@H](NC(=O)[C@H](Cc1c[nH]c2ccccc12)NC(=O)[C@H](Cc1c[nH]cn1)NC(=O)[C@@H]1CCC(=O)N1)C(=O)N[C@@H](Cc1c[nH]cn1)C(=O)N[C@@H](CC(=O)O)C(=O)N[C@@H](Cc1c[nH]c2ccccc12)C(=O)N[C@@H](CCCCN)C(=O)N1CCC[C@H]1C(=O)NCC(N)=O	15	40	–	21	–	35	–	–	–	–	–	–	–
NCCCC[C@H](NC(=O)[C@H](Cc1ccccc1)NC(=O)[C@H](CC(=O)O)NC(=O)[C@H](Cc1c[nH]cn1)NC(=O)[C@H](CO)NC(=O)[C@H](Cc1c[nH]c2ccccc12)NC(=O)[C@H](Cc1c[nH]cn1)NC(=O)[C@@H]1CCC(=O)N1)C(=O)N1CCC[C@H]1C(=O)NCC(N)=O	–	26	–	–	–	21	–	–	–	–	–	–	–
NCCCC[C@H](NC(=O)[C@H](Cc1cn(C=O)c2ccccc12)NC(=O)[C@H](CC(=O)O)NC(=O)[C@H](Cc1c[nH]cn1)NC(=O)[C@H](CO)NC(=O)[C@H](Cc1cn(C=O)c2ccccc12)NC(=O)[C@H](Cc1c[nH]cn1)NC(=O)[C@@H]1CCC(=O)N1)C(=O)N1CC=C[C@H]1C(=O)NCC(N)=O	20	31	–	24	–	32	–	–	–	–	–	–	–
NCCCC[C@H](NC(=O)[C@H](Cc1c[nH]c2ccccc12)NC(=O)[C@H](CCC(=O)O)NC(=O)[C@H](Cc1c[nH]cn1)NC(=O)[C@H](CO)NC(=O)[C@H](Cc1c[nH]c2ccccc12)NC(=O)[C@H](Cc1c[nH]cn1)NC(=O)[C@@H]1CCC(=O)N1)C(=O)N1CCC[C@H]1C(=O)NCC(N)=O	20	44	17	5	12	25	27	–	–	–	–	–	–
NC(=O)CNC(=O)[C@@H]1CCCN1C(=O)[C@@H]1CCCCNC(=O)C[C@H](NC(=O)[C@H](Cc2c[nH]cn2)NC(=O)[C@H](CO)NC(=O)[C@H](Cc2c[nH]c3ccccc23)NC(=O)[C@H](Cc2c[nH]cn2)NC(=O)[C@@H]2CCC(=O)N2)C(=O)N[C@@H](Cc2c[nH]c3ccccc23)C(=O)N1	18	44	20	16	11	27	16	–	–	–	–	–	–
